Values after ≈ are worked out from the molar mass of the structure shown.
Columns and labels:
[1] = tested on: Candida albicans; assay: Antifungal activity against Candida albicans isolate 6 after 48 hrs by Etest; conditions: isolate 6, 48 h
[2] = tested on: Candida albicans; assay: Antifungal activity against Candida albicans isolate 14 after 48 hrs by Etest; conditions: isolate 14, 48 h
[3] = tested on: Candida albicans; assay: Antifungal activity against Candida albicans isolate 108 harboring erg11 and erg5 double mutant after 48 hrs by Etest; format: functional; conditions: isolate 108, 48 h
[4] = tested on: Candida albicans; assay: Ratio of MIC for Candida albicans isolate 108 harboring erg11 and erg5 double mutant to MIC for Candida albicans isolate 6 expressing wild type erg11 and erg 5 enzyme; format: functional
[5] = tested on: Candida albicans; assay: Ratio of MIC for Candida albicans isolate 108 harboring erg11 and erg5 double mutant to MIC for Candida albicans isolate14 expressing wild type erg11 and erg 5 enzyme; format: functional
[6] = tested on: Candida albicans; assay: Ratio of MIC for Candida albicans isolate 108 harboring erg11 and erg5 double mutant to MIC for Candida albicans isolate 177 expressing wild type erg11 and erg 5 enzyme; format: functional
[7] = tested on: Candida albicans; assay: microbe, parasite or virus in culture; conditions: isolate 177, 48 h
[8] = tested on: Candida albicans; assay: Effect on sterol composition in Candida albicans isolate 14 expressing wild type erg11 and erg5 assessed as ergosterol level after 2 hrs by gas chromatography; format: functional; parameters: concentration or dose not given beside the values
[9] = tested on: Candida albicans; assay: Effect on sterol composition in Candida albicans isolate 108 harboring erg11 and erg5 double mutant assessed as ergosta 5,7-dienol level after 2 hrs by gas chromatography; format: functional; parameters: concentration or dose not given beside the values
[10] = tested on: Candida albicans; assay: Effect on sterol composition in Candida albicans isolate 14 expressing wild type erg11 and erg5 assessed as 14 -Methylergosta-8,24(28)-dien-3beta,6alpha-diol level after 2 hrs by gas chromatography; format: functional; parameters: concentration or dose not given beside the values
[11] = tested on: Candida albicans; assay: Effect on sterol composition in Candida albicans isolate 108 harboring erg11 and erg5 double mutant assessed as 14 -Methylergosta-8,24(28)-dien-3beta,6alpha-diol level after 2 hrs by gas chromatography; format: functional
[12] = tested on: Candida albicans; assay: Effect on sterol composition in Candida albicans isolate 14 expressing wild type erg11 and erg5 assessed as lanosterol level after 2 hrs by gas chromatography; format: functional
[13] = tested on: Candida albicans; assay: Effect on sterol composition in Candida albicans isolate 108 harboring erg11 and erg5 double mutant assessed as lanosterol level after 2 hrs by gas chromatography; format: functional; parameters: concentration or dose not given beside the values
[14] = tested on: Candida albicans; assay: Effect on sterol composition in Candida albicans isolate 14 expressing wild type erg11 and erg5 assessed as obtusifoliol level after 2 hrs by gas chromatography; format: functional; parameters: concentration or dose not given beside the values
[15] = tested on: Candida albicans; assay: Effect on sterol composition in Candida albicans isolate 108 harboring erg11 and erg5 double mutant assessed as obtusifoliol level after 2 hrs by gas chromatography; format: functional; parameters: concentration or dose not given beside the values
[16] = tested on: Candida albicans; assay: Effect on sterol composition in Candida albicans isolate 108 harboring erg11 and erg5 double mutant eburicol level after 2 hrs by gas chromatography; format: functional; parameters: concentration or dose not given beside the values
[17] = tested on: Candida albicans; assay: Antifungal activity against Candida albicans isolate 6 after 48 hrs by broth microdilution method; format: functional; conditions: isolate 6, 48 h
Procedure, shortened: (§1)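 CLSI M27-A2 broth dilution in RPMI 1640 buffered with 0.165 M MOPS (pH 7), 37°C, for azoles (fluconazole, voriconazole, itraconazole, ketoconazole, clotrimazole). For amphotericin B, the MIC is the lowest concentration with complete growth inhibition.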

[18] = tested on: Candida albicans; assay: Antifungal activity against Candida albicans isolate 14 after 48 hrs by broth microdilution method; format: functional; conditions: isolate 14, 48 h; procedure, shortened: as §1
[19] = tested on: Candida albicans; assay: Antifungal activity against Candida albicans isolate 177 after 48 hrs by broth microdilution method; format: functional; conditions: isolate 177, 48 h; procedure, shortened: as §1
[20] = tested on: Candida albicans; assay: Antifungal activity against Candida albicans isolate 108 harboring erg11 and erg5 double mutant after 48 hrs by broth microdilution method; format: functional; conditions: isolate 108, 48 h; procedure, shortened: as §1
[21] = tested on: Candida albicans; assay: Effect on sterol composition in Candida albicans isolate 108 harboring erg11 and erg5 double mutant assessed as zymosterol level after 2 hrs by gas chromatography; format: functional
[22] = tested on: Candida albicans; assay: Effect on sterol composition in Candida albicans isolate 108 harboring erg11 and erg5 double mutant assessed as 14alpha-Methylfecosterol level after 2 hrs by gas chromatography; format: functional
[23] = tested on: Candida albicans; assay: Effect on sterol composition in Candida albicans isolate 108 harboring erg11 and erg5 double mutant assessed as 4,14alpha-Dimethylcholesta-8,24-dienol level after 2 hrs by gas chromatography; format: functional
[24] = tested on: Candida albicans; assay: Effect on sterol composition in Candida albicans isolate 14 expressing wild type erg11 and erg5 assessed as eburicol level after 2 hrs by gas chromatography; format: functional
[25] = tested on: Candida albicans; assay: Antifungal activity against Candida albicans isolate 6 after 48 hrs by broth microdilution method in presence of 10 uM of efflux pump inhibitor FK506; format: functional
Procedure, shortened: (§2)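 Doubling dilutions of azole with a fixed 10 μM FK506 in microtiter wells in MOPS-buffered RPMI 1640 (pH 7). Read visually after 48 h at 37°C. The MIC is the lowest azole concentration giving at least 80% growth inhibition versus control wells.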

[26] = tested on: Candida albicans; assay: Antifungal activity against Candida albicans isolate 14 after 48 hrs by broth microdilution method in presence of 10 uM of efflux pump inhibitor FK506; format: functional; conditions: isolate 14, 48 h; procedure, shortened: as §2
[27] = tested on: Candida albicans; assay: Antifungal activity against Candida albicans isolate 177 after 48 hrs by broth microdilution method in presence of 10 uM of efflux pump inhibitor FK506; format: functional; conditions: isolate 177, 48 h; procedure, shortened: as §2
[28] = tested on: Candida albicans; assay: Antifungal activity against Candida albicans isolate 108 harboring erg11 and erg5 double mutant after 48 hrs by broth microdilution method in presence of 10 uM of efflux pump inhibitor FK506; format: functional; conditions: isolate 108, 48 h
Procedure, shortened: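 C. albicans clinical isolate grown in RPMI 1640 buffered with 0.165 M MOPS (pH 7). Azole MICs by CLSI M27-A2 broth microdilution, with doubling drug dilutions plus a fixed 10 μM FK506. Plates incubated 48 h at 37°C and read visually. MIC taken as the lowest azole concentration giving at least 80% growth inhibition versus control wells.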

[29] = tested on: Candida albicans; assay: Effect on sterol composition in Candida albicans isolate 108 harboring erg11 and erg5 double mutant assessed as 4,4-Dimethylcholesta-8,14,24-trienol level after 2 hrs by gas chromatography; format: functional

Row | Compound | Activity [8] [%] | Activity [9] [%] | Activity [10] [%] | Activity [11] [%] | Activity [12] [%] | Activity [13] [%] | Activity [14] [%] | Activity [15] [%] | Activity [16] [%] | MIC [17] [µg/mL] | MIC [18] [µg/mL] | MIC [19] [µg/mL] | MIC [20] [µg/mL] | Activity [22] [%] | Activity [23] [%] | MIC [26] [µg/mL] | MIC [27] [µg/mL] | MIC [28] [µg/mL] | other results
1 | C[C@@H]1[C@H](O)[C@@H](C)/C=C/C=C/C=C/C=C/C=C/C=C/C=C/[C@H](O[C@@H]2O[C@H](C)[C@@H](O)[C@H](N)[C@@H]2O)C[C@@H]2O[C@](O)(C[C@@H](O)C[C@@H](O)[C@H](O)CC[C@@H](O)C[C@@H](O)CC(=O)O[C@H]1C)C[C@H](O)[C@H]2C(=O)O [AMPHOTERICIN B] |  |  |  |  |  |  |  |  |  |  |  |  |  |  |  |  |  |  | MIC [1]: 0.25 µg/mL (≈ 0.271 µM); MIC [2]: 0.25 µg/mL (≈ 0.271 µM); MIC [3]: 4 µg/mL (≈ 4.33 µM); Ratio [4]: 8; Ratio [5]: 8; Ratio [6]: 8; MIC [7]: 0.25 µg/mL (≈ 0.271 µM)
2 | Clc1ccccc1C(c1ccccc1)(c1ccccc1)n1ccnc1 [CLOTRIMAZOLE] | 30 | 42.6 | 35 | 32.8 | 35 | 16.4 | 35 | 16.4 | 8.2 | 1 (≈ 2.9 µM) | 0.0625 (≈ 0.181 µM) | 1 (≈ 2.9 µM) | 2 (≈ 5.8 µM) |  |  |  |  |  | 
3 | OC(Cn1cncn1)(Cn1cncn1)c1ccc(F)cc1F [FLUCONAZOLE] | 45.5 | 57.1 | 25.4 |  | 25 | 25.7 | 25 | 25.7 | 0.9 | 256 (≈ 836 µM) | 1 (≈ 3.27 µM) | 256 (≈ 836 µM) | 64 (≈ 209 µM) | 9.4 | 5.5 | 1 | 0.5 | 16 | Activity [21]: 1.4%; Activity [24]: 4.1%; Activity [25]: 1 µg/mL
4 | CCC(C)n1ncn(-c2ccc(N3CCN(c4ccc(OCC5COC(Cn6cncn6)(c6ccc(Cl)cc6Cl)O5)cc4)CC3)cc2)c1=O (stereo unspecified) [ITRACONAZOLE] | 33 | 25 | 38 | 50 | 29 | 16.7 | 29 | 16.7 | 8.3 | 16 (≈ 22.7 µM) | 0.0625 (≈ 0.0886 µM) | 16 (≈ 22.7 µM) | 2 (≈ 2.83 µM) |  |  |  |  |  | 
5 | CC(=O)N1CCN(c2ccc(OCC3COC(Cn4ccnc4)(c4ccc(Cl)cc4Cl)O3)cc2)CC1 (stereo unspecified) [KETOCONAZOLE] | 36.4 | 24.4 | 37.2 | 45.1 | 26.4 | 20.3 | 26.4 | 20.3 | 10.2 | 16 (≈ 30.1 µM) | 0.0625 (≈ 0.118 µM) | 16 (≈ 30.1 µM) | 1 (≈ 1.88 µM) |  |  |  |  |  | 
6 | C[C@@H](c1ncncc1F)[C@](O)(Cn1cncn1)c1ccc(F)cc1F [VORICONAZOLE] | 47.3 | 27.4 | 28.6 | 10.4 | 24.1 | 29.5 | 24.1 | 29.5 | 9.4 | 16 (≈ 45.8 µM) | 0.0625 (≈ 0.179 µM) | 16 (≈ 45.8 µM) | 8 (≈ 22.9 µM) | 12.7 | 7.2 | < 0.0625 | < 0.0625 | 4 | Activity [29]: 3.4%; MIC ([25]; Candida albicans, isolate 6, 48 h): < 0.0625 µg/mL
